# Only some compounds are listed: those with a hit (about 1.7% of all), similar ones and a draw of the others.
# Vif inh – HIV Vif inhibition | inhibition, % at 7.49 µM | 0.35% of 340,000 active | HEK293T cells, Vif self-association by quenched fluorescence, imaging, 24 h | AID 602346; in the data active = inhibition above about 50%, passing the limit was not always enough; inconclusive = no clear call, values can overlap the other calls; inactive = below about 31%
# NTR1 agonist – agonists of human neurotensin receptor NTR1 | P30989 | 0.17% of 330,000 active | activation, % at 20 µM | NTR1-U2OS beta-arrestin-GFP spot imaging, agonist mode;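 active = activation at or above 40% of the spot to cytoplasm intensity ratio, with at least 20 cells analyzed; inconclusive = wells under 20 cells, flagged as cytotoxic or low count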;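 also: 0% = DMSO without peptide and 100% = 100 nM NTR1 peptide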
# V-ATPase pHluor – yeast V-ATPase proton transport regulation by pHLuorin. response, % at 10 µM. 0.37% of 350,000 active. S. cerevisiae, pHLuorin cytosolic pH fluorescence; in the data active = response mostly above about 7.3%, no sharp cut-off; inactive = mostly below about 5.4%; also: actives read high
# CaV13 ICDI inh – Disruptors of the CACNA1D IQ motif to Ca2+-dependent inactivation inhibitor domain association, primary screening, Förster resonance energy transfer in intact living …. HEK cells, CFP/YFP FRET ICDI-IQ, plate reader, 10 min; percent FRET-ratio fall versus neutral wells. inhibition, % at 12.3 µM. 0.098% of 340,000 active. AID 743397;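 active = mean replicate inhibition of at least 30% and at least 1% of replicates passing that level; inconclusive = only one of the two criteria is met; inactive = neither criterion is met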;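 also: 0% = median of the neutral control wells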
# SR-BI DiI inh – mouse SR-BI HDL lipid transfer inhibition; ldlA[mSR-BI] CHO cells, DiI-HDL uptake fluorescence, 3 h; 0.96% of 320,000 active; inhibition, % at 12.5 µM; Q61009;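 active = mean replicate inhibition of at least 70% and a set share of replicates each scoring 70 or more; inconclusive = meets just one of the two criteria; inactive = fails both criteria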;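 also: 0% = median of neutral control wells and 100% = median of positive control wells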
# Target sequence (Q61009 whole entry, looked up): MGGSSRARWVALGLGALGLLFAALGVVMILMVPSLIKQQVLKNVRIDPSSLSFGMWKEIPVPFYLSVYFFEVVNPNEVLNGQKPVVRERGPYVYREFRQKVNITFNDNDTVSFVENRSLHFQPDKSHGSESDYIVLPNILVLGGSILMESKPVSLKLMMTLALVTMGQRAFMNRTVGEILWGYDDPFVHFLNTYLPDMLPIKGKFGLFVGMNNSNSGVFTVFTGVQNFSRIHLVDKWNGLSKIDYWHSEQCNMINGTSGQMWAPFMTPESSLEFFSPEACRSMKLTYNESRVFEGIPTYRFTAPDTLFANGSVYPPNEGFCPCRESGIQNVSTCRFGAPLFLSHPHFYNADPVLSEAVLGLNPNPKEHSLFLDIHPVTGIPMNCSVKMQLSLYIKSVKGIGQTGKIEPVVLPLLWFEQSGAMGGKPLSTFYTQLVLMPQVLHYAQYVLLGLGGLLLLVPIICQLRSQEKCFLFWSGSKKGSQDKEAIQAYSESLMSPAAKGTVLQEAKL
# SR-BI uptake up – SR-BI HDL lipid transfer activation; CHO ldlA[mSR-BI] cells, DiI-HDL uptake fluorescence, 3 h; 100 = double the neutral-control signal; activation, % at 12.5 µM; 0.096% of 320,000 active;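 active = mean replicate activation of at least 60% and every replicate at or above 60%; inconclusive = mean or all-replicate condition met, but not both; inactive = mean below 60% and not all replicates reaching 60%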;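 also: 0% = median plate neutral-control signal and 100% = twice that signal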
#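 System: LDL receptor-deficient CHO ldlA cells overexpressing murine SR-BI | Timing: 3 h uptake period with compound, 37 °C | Medium: HEPES-buffered (25 mM, pH 7.4) F12 plus 0.5% BSA | Dosing: Single-point compound dose | Signal: Bottom-read fluorescence, 550/595 nm | Read-out: Retained DiI signal reflecting DiI-HDL uptake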
# * = called active by the depositor; ? = inconclusive; . = not tested or not shown.
SMILES,Vif inh,NTR1 agonist,V-ATPase pHluor,CaV13 ICDI inh,SR-BI DiI inh,SR-BI uptake up
N#Cc1ccc(-c2cccnc2)nc1SCC(=O)Nc1sc2c(c1C#N)CCC2,15,9,5,-8,76*,-76
COc1cc(OC)cc(C(=O)N2CCN(C(=O)c3ccc(-c4ccccc4)cc3)CC2)c1,0,0,-1,-4,79*,-79
Cc1oc(-c2cc3c(cc2Cl)OCO3)nc1CN1CCCC(C(=O)N2CCOCC2)C1 (stereo not given),-5,0,16*,-3,22,-22
O=[N+]([O-])c1ccccc1/C=N/Nc1nc(N2CCCC2)nc(N2CCCC2)n1,-3,1,4,-7,54,-54
Cc1cc2c(N=O)c(NO)ccc2[nH]1,54*,3,-2,.,-12,12
CC(C)[C@H](NC(=O)c1ccccc1F)C(=O)Nc1ccc2c(c1)OCO2,-4,-2,-2,-2,-7,7
NS(=O)(=O)c1ccc(NC(=O)CCC(=O)N2CCOCC2)cc1,58*,0,2,-2,-20,20
Cc1cc(NC(=O)CSc2nc3c([nH]c4ccccc43)c(=O)n2-c2cccc(C(F)(F)F)c2)no1,51*,.,4,.,52,-52
O=C(Nc1ccc2c(c1)OCCO2)C(=O)NC1CC1,2,0,4,-3,-7,7
O=C(O)c1ccc(OCc2occc2C(=O)O)cc1,12,-1,17*,-4,-10,10
COc1cc2c(cc1OC)CN(c1ccc3ccccc3n1)CC2,13,2,5,-5,76*,-76
CN1C(=O)C(C)(C)c2cc(S(=O)(=O)N3CCCC(C(=O)NCc4ccccc4Cl)C3)ccc21 (stereo not given),-8,0,-2,-5,9,-9
Cc1ccc(-c2csc(NC(=O)c3cccc(N4C(=O)CCC4=O)c3)n2)o1,-8,-1,-5,.,64,-62
CCc1ccc(/C(C)=N/NC(=O)CNC(=O)/C=C/c2ccccc2OC)cc1,-2,2,0,-4,.,.
CC#CC(=O)N1CCCC(Cc2cccc(OC)c2)(C(=O)OCC)C1 (stereo not given),-5,1,2,-4,-14,14
CCOC(=O)c1c(NC(=O)CCN2C(=O)c3ccccc3C2=O)sc(C(=O)OC(C)C)c1C,-8,0,-1,-12,73*,-73
CCN(C(=O)COC(=O)/C=C/c1ccc(OC)c(OC)c1)c1c(N)n(Cc2ccccc2)c(=O)[nH]c1=O,-6,.,0,-7,6,-6
COc1c(C)cc(C(O)c2ncc(-c3ccc4ccccc4c3)[nH]2)cc1C (stereo not given),-12,.,.,-5,.,.
CC(C)NC(=O)C1(C)CCCN1Cc1csc2ccccc12 (stereo not given),0,.,.,-4,.,.
COc1ccc(O)c(/C=N/NC(=O)c2cccc(N3CCCC3=O)c2)c1,21,0,-1,-3,89*,-89
CC(=O)c1ccc(NC(=O)NC2CC(=O)N(c3ccc4c(c3)OCCO4)C2)cc1 (stereo not given),1,-2,0,-1,8,-8
CCCCC(OC(=O)CN1C(=O)COc2ccccc21)C(=O)NC1CCCCC1 (stereo not given),6,0,1,-4,.,.
CCN(CC)S(=O)(=O)c1ccc(Cl)c(C(=O)Nc2cc(C)nn2-c2ccccc2C(F)(F)F)c1,.,-1,.,.,.,.
COc1ccc(NC(C)=O)cc1NC(=O)CN1CCN(S(=O)(=O)c2ccc(C(C)C)cc2)CC1,8,3,19*,0,-6,6
Cc1cccc(C(=O)Nc2cc(Cl)ccc2-n2cncn2)c1[N+](=O)[O-],9,-2,-3,-2,23,-23
SMILES,Vif inh,NTR1 agonist,V-ATPase pHluor,CaV13 ICDI inh,SR-BI DiI inh,SR-BI uptake up
CCOC(=O)COn1c(=O)c(C)[n+]([O-])c2ccccc21,5,0,-6,-3,-5,5
O=C(NC1(C(F)(F)F)N=C(c2ccccc2)NC1=O)c1ccccc1 (stereo not given),-2,0,-4,-3,-4,4
Cc1ccc([C@H]2C(C(=O)O)=CC[C@@H](c3ccc(Cl)cc3)N2S(=O)(=O)c2ccc(C)cc2)cc1,.,10,2,-5,2,-2
CCCCCC(=O)Nc1nc(C)c(-c2csc(Nc3cc(Cl)ccc3OC)n2)s1,-7,13,-1,-10,79*,-79
COC(=O)/C(=C(O)\C=C\c1ccccc1[N+](=O)[O-])c1nc2ccccc2[nH]1,-3,7,2,-5,89*,-89
O=C(Nc1ccc(-c2csc(Nc3ccccc3)n2)cc1)c1cc([N+](=O)[O-])cc(C(F)(F)F)c1,1,11,0,-4,96*,-96
O=C(CSc1nnc(-c2ccncc2)s1)Nc1ccc(Cl)c(C(=O)O)c1,54*,0,-2,-3,.,.
Cc1c(C(=O)N2CCCCC2)sc(NC(=O)C(C)C)c1C#N,4,-1,3,-10,9,-9
O=C(CSc1nnc2ccc(-c3ccc(F)cc3)nn12)NCC1CCCO1 (stereo not given),-7,0,-1,-4,9,-9
CCOc1ccc(-n2c(SCC(=O)Nc3nccs3)nnc2-c2ccoc2C)cc1,-2,1,0,179*,.,.
COc1ccc(NC(=O)/C=C/c2cc(Br)ccc2OC)cc1,-11,6,4,.,74*,-74
COc1ccccc1CNC(=O)C1CCN(C(=O)N(C)C)CC1,32,2,7,-4,-8,8
CC(C)Oc1ccc(CNC(=O)CC(c2ccccc2)c2cc(Cl)ccc2O)cc1 (stereo not given),-4,51*,2,-13,7,-7
COCCNc1oc(/C=C/c2cccc(OC)c2)nc1S(=O)(=O)c1ccccc1,1,.,-1,-6,.,.
C/C(=N\NC(=S)Nc1cc(S(=O)(=O)N2CCOCC2)ccc1Cl)c1ccc(N2CCOCC2)cc1,3,2,-4,-4,102*,-102
CCOc1cc(NC(=S)Nc2ccccc2)c(OCC)cc1NC(=O)c1ccccc1,-3,6,-2,-5,81*,-81
CCc1ccc(C2C(C#N)=C(N)SC(N)=C2C#N)cc1,3,0,1,.,-3,3
CC(=O)N/C(=C\c1ccccc1)C(=O)OCC(=O)NC(=O)c1ccccc1,6,0,-3,-5,-15,15
COc1ccc(S(=O)(=O)N2CCC(C)CC2)cc1OC,3,1,-2,-2,76*,-76
[O-][n+]1c2c(nc3c1-c1ccccc1C3O)CCCC2 (stereo not given),.,-1,.,.,.,.
CN(C)/C=C/C(=O)c1c(F)cccc1F,-5,-1,-2,94*,-1,1
COc1ccc(-n2c(SCC(=O)Nc3cc(C)on3)nc3c(c2=O)SC(C)C3)cc1 (stereo not given),10,.,-3,-12,.,.
O=C1NC(=S)S/C1=C/c1ccc(N2CCOCC2)o1,10,2,2,.,-32,32
